Source: ChEMBL document CHEMBL1127574, “Design and synthesis of ellipticinium salts and 1,2-dihydroellipticines with high selectivities against human CNS cancers in vitro” (1994)

What was measured:
Format in all cases: functional
Conditions in all cases: Homo sapiens
Malme-3M = assay: Tested in vitro for cytotoxicity in MALME-3M
Outline: (§1)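 Compounds dissolved in DMSO, then diluted 500-fold into aqueous medium. The resulting aqueous solutions or suspensions were added to the cultured human tumour cell lines, and the cells were exposed for 48 h. Growth was read colorimetrically in one of two ways: a metabolic assay in which viable cells reduce a tetrazolium salt to a formazan dye, or a protein stain for total cellular protein.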

A549 = assay: Tested in vitro for cytotoxicity in A549/ATCC cell lines; outline: as §1
SF-268 = assay: Tested in vitro for cytotoxicity in SF-268 cell lines; outline: as §1
COLO 205 = assay: Tested in vitro for cytotoxicity in COLO 205 cell lines; outline: as §1
CAKI-1 = assay: Tested in vitro for cytotoxicity in CAKI-1 cell lines; outline: as §1
DMS-114 = assay: Tested in vitro for cytotoxicity in DMS114 cell lines; outline: as §1
IGROV-1 = assay: Tested in vitro for cytotoxicity in IGROV1 cell lines; outline: as §1
CCRF-CEM = assay: Tested in vitro for cytotoxicity in CCRF-CEM cell lines; outline: as §1

SMILES	GI50 (Malme-3M) [nM]	GI50 (A549) [µM]	GI50 (SF-268) [nM]	GI50 (COLO 205) [µM]	GI50 (CAKI-1) [µM]	GI50 (DMS-114) [nM]	GI50 (IGROV-1) [µM]	GI50 (CCRF-CEM) [µM]
Cc1c2cc[n+](CC#N)cc2c(C)c2c1[nH]c1ccccc12	27200	97.5	13000	34.6	> 100	44700	35.6	100
CSC[n+]1ccc2c(C)c3[nH]c4ccccc4c3c(C)c2c1	1990	5.23	726	2.48	19.6	2670	18.2	5.02
Cc1c2cc[n+](C[S+](C)[O-])cc2c(C)c2c1[nH]c1ccccc12 (configuration not stated)		71	2460	31	35.8	6600	29.5	40.6
COC[n+]1ccc2c(C)c3[nH]c4ccccc4c3c(C)c2c1	647	1.79	679	4.7	19.2	2280	9.2	14.6
Cc1ccc2[nH]c3c(C)c4c(c(C)c3c2c1)CN(C)C=C4	1720	0.38	395	0.306	1.21	438	0.774	2.34
COC[n+]1ccc2c(C)c3[nH]c4ccc(OC)cc4c3c(C)c2c1	1920	13.7	818	2.68	20.2	1320	27.8	6.86
